Here are results for ten molecules from ChEMBL document CHEMBL4330148, “Discovery and Characterization of Cyclic and Acyclic Trypsin Inhibitors from Momordica dioica” (J Nat Prod, 2019).

One series relates to HT-29. In words: Cytotoxicity against human HT-29 cells after 24 hrs by MTT assay. Format: cell-based. As to conditions: ht-29, 24 h. A digest of the protocol: (§1)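 HT-29, MCF7 and PC-3 cells were grown in DMEM with 10% FBS and 1% penicillin–streptomycin at 37 °C under 5% CO2. They were seeded at 2000 cells/well and grown 24 h. Peptides were added in triplicate at final concentrations of 0.05–100 μM for 24 h. 1% Triton X-100 and medium alone served as controls. MTT (5 mg/mL in PBS) was added for 4 h, formazan was dissolved in DMSO, and absorbance was read at 570 nm.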
In general terms: Formazan colour is commonly taken as a measure of viable cells.

A further series has as its system MCF7. Description: Cytotoxicity against human MCF7 cells after 24 hrs by MTT assay. Format: cell-based. As to conditions: mcf7, 24 h. Summed up:
as §1

In another series the test system is PC-3. In words: Cytotoxicity against human PC3 cells after 24 hrs by MTT assay. The series is classed as cell-based. As to conditions: pc-3, 24 h. Summed up: as §1
Series [1] in a line: Stability in 100% human serum at 30 uM after 24 hrs by RP-HPLC analysis. The series is classed as ADME, cell-free.
Series [2] is described as follows: Cytotoxicity against Spodoptera frugiperda Sf9 cells after 3 hrs by MTT assay. As to conditions: sf9, 3 h.
A further series is filed under the species Bos taurus. Description: Inhibition of bovine pancreatic trypsin at 0.1 to 100 uM preincubated for 30 mins followed by L-BAPNA substrate addition and measured after 10 mins. A digest of the protocol: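 Bovine pancreatic trypsin was dissolved in 1 mM HCl and diluted to 0.45 mg/mL in 50 mM Tris, 20 mM CaCl2, pH 8.2. Peptides (1 mM stock, eight-point 2-fold dilutions) were preincubated with trypsin for 30 min at 37 °C. L-BAPNA (0.435 mg/mL, 1% DMSO) was added for 10 min at room temperature, the reaction was stopped with 30% HOAc, and A410 was read. MCoTI-II was the reference inhibitor. Triplicate.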

Series [3] in a line: Drug metabolism in 100% human serum at 30 uM up to 4 hrs by RP-HPLC analysis. The series is classed as ADME, cell-free.

The source made the active and inactive calls. No cut-off for these calls is given here. Bridge positions count the residues as written; N and C are the ends. Peptide text beside a SMILES is read from it.

`CC[C@H](C)[C@@H]1NC(=O)[C@H](CCCNC(=N)N)NC(=O)[C@@H]2CCCN2C(=O)[C@@H]2CSSC[C@@H]3NC(=O)[C@H](C)NC(=O)[C@H](CO)NC(=O)[C@@H]4CCCN4C(=O)[C@@H]4CSSC[C@H](NC(=O)[C@H](Cc5ccc(O)cc5)NC(=O)CNC(=O)[C@H](CC(N)=O)NC(=O)CNC(=O)[C@H](CCC(N)=O)NC(=O)[C@H](CSSC[C@H](NC(=O)[C@H](CCCCN)NC(=O)[C@H](CCC(N)=O)NC(=O)[C@H](CC(C)C)NC1=O)C(=O)N[C@@H](CCCNC(=N)N)C(=O)N[C@@H](CCCNC(=N)N)C(=O)N[C@@H](CC(N)=O)C(=O)N[C@@H](CO)C(=O)N[C@@H](CC(=O)O)C(=O)N4)NC(=O)[C@H](C(C)C)NC3=O)C(=O)NCC(=O)N[C@@H](CO)C(=O)NCC(=O)N[C@@H](CO)C(=O)N[C@@H](CC(=O)O)C(=O)NCC(=O)NCC(=O)N[C@@H](C)C(=O)N2`: the Activity result (in the series on HT-29; with MCF7; with PC-3; in series [2]) was “Non-Toxic” each time. Moreover, the Stability result in series [1] was “Stable”.
On to `CC[C@H](C)[C@@H]1NC(=O)[C@H](CCCCN)NC(=O)[C@@H]2CCCN2C(=O)[C@@H]2CSSC[C@@H]3NC(=O)[C@H](C)NC(=O)CNC(=O)[C@@H]4CCCN4C(=O)[C@@H]4CSSC[C@H](NC(=O)[C@H](Cc5ccc(O)cc5)NC(=O)CNC(=O)[C@H](CC(N)=O)NC(=O)CNC(=O)[C@H](CCC(N)=O)NC(=O)[C@H](CSSC[C@H](NC(=O)[C@H](CCCCN)NC(=O)[C@H](CCC(N)=O)NC(=O)[C@H](CC(C)C)NC1=O)C(=O)N[C@@H](CCCNC(=N)N)C(=O)N[C@@H](CCCNC(=N)N)C(=O)N[C@@H](CC(=O)O)C(=O)N[C@@H](CO)C(=O)N[C@@H](CC(=O)O)C(=O)N4)NC(=O)[C@H](C(C)C)NC3=O)C(=O)NCC(=O)N[C@@H](CO)C(=O)NCC(=O)N[C@@H](CO)C(=O)N[C@H](CC(=O)O)C(=O)NCC(=O)NCC(=O)N[C@@H](C)C(=O)N2`, for which the inhibition result in the series listed under Bos taurus was “Active”.
Take `CC[C@H](C)[C@@H]1NC(=O)[C@@H]2CSSC[C@@H]3NC(=O)[C@H](C)NC(=O)CNC(=O)CNC(=O)[C@H](CC(=O)O)NC(=O)[C@H](CO)NC(=O)CNC(=O)[C@H](CO)NC(=O)CNC(=O)[C@@H]4CSSC[C@H](NC(=O)[C@H](CC(=O)O)NC(=O)[C@H](CO)NC(=O)[C@H](CC(=O)O)NC(=O)[C@H](CCCNC(=N)N)NC(=O)[C@H](CCCNC(=N)N)NC(=O)[C@H](CSSC[C@H](NC1=O)C(=O)N[C@@H](CCCNC(=N)N)C(=O)NCC(=O)N[C@@H](CC(N)=O)C(=O)NCC(=O)N[C@@H](Cc1ccc(O)cc1)C(=O)N4)NC(=O)[C@H](CCCNC(=N)N)NC(=O)[C@H](CCC(N)=O)NC(=O)[C@H](CC(C)C)NC(=O)[C@H]([C@@H](C)CC)NC(=O)[C@H](CCCCN)NC(=O)[C@@H]1CCCN1C3=O)C(=O)N1CCC[C@H]1C(=O)NCC(=O)N[C@@H](C)C(=O)N2` (cyclo(ACICRGNGYCGSGSDGGACPKILQRCRRDSDCPG); disulfide 2-19, 4-26, 10-32): the inhibition result in the series filed under Bos taurus is “Active”. Moreover, the Activity entry (with HT-29; with MCF7; in the series on PC-3; in series [2]) was “Non-Toxic” in each case. In addition, the Stability result in series [1] is on record as “Stable”.
`CC[C@H](C)[C@@H]1NC(=O)[C@@H]2CSSC[C@@H]3NC(=O)[C@H](C)NC(=O)CNC(=O)CNC(=O)[C@H](CC(=O)O)NC(=O)[C@H](CO)NC(=O)CNC(=O)[C@H](CO)NC(=O)CNC(=O)[C@@H]4CSSC[C@H](NC(=O)[C@H](CC(=O)O)NC(=O)[C@H](CO)NC(=O)[C@H](CC(=O)O)NC(=O)[C@H](CCCNC(=N)N)NC(=O)[C@H](CCCNC(=N)N)NC(=O)[C@H](CSSC[C@H](NC1=O)C(=O)N[C@@H](CCC(N)=O)C(=O)NCC(=O)N[C@@H](CC(N)=O)C(=O)NCC(=O)N[C@@H](Cc1ccc(O)cc1)C(=O)N4)NC(=O)[C@H](CCCCN)NC(=O)[C@H](CCCCN)NC(=O)[C@H](CC(C)C)NC(=O)[C@H]([C@@H](C)CC)NC(=O)[C@H](CCCNC(=N)N)NC(=O)[C@@H]1CCCN1C3=O)C(=O)N1CCC[C@H]1C(=O)N[C@@H](CO)C(=O)N[C@@H](C)C(=O)N2`: in the series filed under Bos taurus, the inhibition entry is “Active”. For the same molecule, the Activity result (in the series on HT-29; with MCF7; in the series with PC-3; in series [2]) was “Non-Toxic” each time. Further, in series [1], the Stability entry is listed as “Stable”.
Turning to `CC[C@H](C)[C@@H]1NC(=O)[C@@H]2CSSC[C@H](NC(=O)[C@@H](NC(=O)[C@H](CCCNC(=N)N)NC(=O)[C@@H]3CCC(=O)N3)C(C)C)C(=O)N3CCC[C@H]3C(=O)N[C@@H](CCCNC(=N)N)C(=O)N[C@@H]([C@@H](C)CC)C(=O)N[C@@H](CC(C)C)C(=O)N[C@@H](CCCCN)C(=O)N[C@@H](CCCCN)C(=O)N[C@H]3CSSC[C@H](NC1=O)C(=O)N[C@@H](CCC(N)=O)C(=O)NCC(=O)N[C@@H](CC(N)=O)C(=O)NCC(=O)N[C@@H](Cc1ccc(O)cc1)C(=O)N[C@H](C(=O)NCC(N)=O)CSSC[C@H](NC(=O)[C@H](CC(=O)O)NC(=O)[C@H](CO)NC(=O)[C@H](CC(=O)O)NC(=O)[C@H](CCCNC(=N)N)NC(=O)[C@H](CCCNC(=N)N)NC3=O)C(=O)N1CCC[C@H]1C(=O)NCC(=O)N[C@@H](CCC(=O)O)C(=O)N2`, the Activity result (with HT-29; with MCF7; in the series on PC-3; in series [2]) was “Non-Toxic” each time. For the same molecule, in series [1], the Stability result is recorded as “Stable”.
H-WQELYQLKY-OH: the Drug metabolism result in series [3] is “Metabolite_Detected”.
Consider `CC[C@H](C)[C@@H]1NC(=O)[C@H](CCCNC(=N)N)NC(=O)[C@@H]2CCCN2C(=O)[C@@H]2CSSC[C@@H]3NC(=O)[C@H](C)NC(=O)[C@H](CO)NC(=O)[C@@H]4CCCN4C(=O)[C@@H]4CSSC[C@H](NC(=O)[C@H](Cc5ccc(O)cc5)NC(=O)CNC(=O)[C@H](CC(N)=O)NC(=O)CNC(=O)[C@H](CCC(N)=O)NC(=O)[C@H](CSSC[C@H](NC(=O)[C@H](CCCCN)NC(=O)[C@H](CCC(N)=O)NC(=O)[C@H](CC(C)C)NC1=O)C(=O)N[C@@H](CCCNC(=N)N)C(=O)N[C@@H](CCCNC(=N)N)C(=O)N[C@@H](CC(N)=O)C(=O)N[C@@H](CO)C(=O)N[C@@H](CC(=O)O)C(=O)N4)NC(=O)[C@H](C(C)C)NC3=O)C(=O)NCC(=O)N[C@@H](CO)C(=O)NCC(=O)N[C@@H](CO)C(=O)N[C@H](CC(=O)O)C(=O)NCC(=O)NCC(=O)N[C@@H](C)C(=O)N2`, for which the inhibition entry in the series listed under Bos taurus was “Active”.
In the case of `CC[C@H](C)[C@@H]1NC(=O)[C@H](CCCCN)NC(=O)[C@@H]2CCCN2C(=O)[C@@H]2CSSC[C@@H]3NC(=O)[C@H](C)NC(=O)CNC(=O)[C@@H]4CCCN4C(=O)[C@@H]4CSSC[C@H](NC(=O)[C@H](Cc5ccc(O)cc5)NC(=O)CNC(=O)[C@H](CC(N)=O)NC(=O)CNC(=O)[C@H](CCC(N)=O)NC(=O)[C@H](CSSC[C@H](NC(=O)[C@H](CCCCN)NC(=O)[C@H](CCC(N)=O)NC(=O)[C@H](CC(C)C)NC1=O)C(=O)N[C@@H](CCCNC(=N)N)C(=O)N[C@@H](CCCNC(=N)N)C(=O)N[C@@H](CC(=O)O)C(=O)N[C@@H](CO)C(=O)N[C@@H](CC(=O)O)C(=O)N4)NC(=O)[C@H](C(C)C)NC3=O)C(=O)NCC(=O)N[C@@H](CO)C(=O)NCC(=O)N[C@@H](CO)C(=O)N[C@@H](CC(=O)O)C(=O)NCC(=O)NCC(=O)N[C@@H](C)C(=O)N2`, the Activity entry (with HT-29; in the series on MCF7; in the series on PC-3; in series [2]) was “Non-Toxic” each time. In addition, in series [1], the Stability entry was “Stable”.
Consider `CC[C@H](C)[C@@H]1NC(=O)[C@@H]2CSSC[C@H](NC(=O)[C@@H](NC(=O)[C@@H](CCCNC(=N)N)NC(=O)C3CCC(=O)N3)C(C)C)C(=O)N3CCC[C@H]3C(=O)N[C@@H](CCCNC(=N)N)C(=O)N[C@@H]([C@@H](C)CC)C(=O)N[C@@H](CC(C)C)C(=O)N[C@@H](CCCCN)C(=O)N[C@@H](CCCCN)C(=O)N[C@H]3CSSC[C@H](NC1=O)C(=O)N[C@@H](CCC(N)=O)C(=O)NCC(=O)N[C@@H](CC(N)=O)C(=O)NCC(=O)N[C@@H](Cc1ccc(O)cc1)C(=O)N[C@H](C(=O)NCC(N)=O)CSSC[C@H](NC(=O)[C@H](CC(=O)O)NC(=O)[C@H](CO)NC(=O)[C@H](CC(=O)O)NC(=O)[C@H](CCCNC(=N)N)NC(=O)[C@H](CCCNC(=N)N)NC3=O)C(=O)N1CCC[C@H]1C(=O)NCC(=O)N[C@@H](CCC(=O)O)C(=O)N2` (some centres not stated), for which, in the series listed under Bos taurus, the inhibition entry is “Active”.
As for `CC[C@H](C)[C@@H]1NC(=O)[C@H](CCCNC(=N)N)NC(=O)[C@@H]2CCCN2C(=O)[C@@H]2CSSC[C@@H]3NC(=O)[C@H](C)NC(=O)CNC(=O)[C@@H]4CCCN4C(=O)[C@@H]4CSSC[C@H](NC(=O)[C@H](Cc5ccc(O)cc5)NC(=O)CNC(=O)[C@H](CC(N)=O)NC(=O)CNC(=O)[C@H](CCCNC(=N)N)NC(=O)[C@H](CSSC[C@H](NC(=O)[C@H](CCCCN)NC(=O)[C@H](CCCCN)NC(=O)[C@H](CC(C)C)NC1=O)C(=O)N[C@@H](CCCNC(=N)N)C(=O)N[C@@H](CCCNC(=N)N)C(=O)N[C@@H](CC(=O)O)C(=O)N[C@@H](CO)C(=O)N[C@@H](CC(=O)O)C(=O)N4)NC(=O)[C@H](C(C)C)NC3=O)C(=O)NCC(=O)N[C@@H](CO)C(=O)NCC(=O)N[C@@H](CO)C(=O)N[C@@H](CC(=O)O)C(=O)NCC(=O)NCC(=O)N[C@@H](C)C(=O)N2`, in the series listed under Bos taurus, the inhibition result is “Active”. Besides, the Activity result (in the series with HT-29; in the series on MCF7; in the series on PC-3; in series [2]) was “Non-Toxic” each time. Further, the Stability result in series [1] is “Stable”.
